# Compound activity: PubChem, Broad Institute
# FN deposit inh: fibronectin deposition inhibition | AH1F fibroblasts, Alexa488-fibronectin deposition fluorescence, overnight | inhibition, % at 12.6 µM | 350,000 compounds, 0.086% hits;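 active = mean inhibition across replicates of 30% or more, regardless of how many single replicates reach that level; inconclusive = mean under 30% yet at least half of replicates reach 30%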;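 also: positive control wells lacked labelled fibronectin entirely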
#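 Material: AH1F fibroblast monolayer depositing Alexa488-labelled fibronectin into matrix | Input: 10000 AH1F cells/well | Medium: DMEM plus 2% serum, read in PBS | Reagent: Alexa488-fibronectin, 24 nM final in well | Compound dosing: One dose per compound, pinned | Schedule: 1 h adhesion, overnight exposure | Measured by: Fluorescence at 485 nm excitation, 525 nm emission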
# DENV2 CPE rescue: DENV2-induced cell death inhibition | DENV2-infected cells, cytopathic effect rescue, plate reader | CPE inhibition, % at 9.99 µM | 350,000 compounds, 1.7% hits; in the data active = CPE inhibition above about 20%, passing the limit was not always enough; inconclusive = no clear call, values can overlap the other calls; tested in BHK-21 cells;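 also: 0% = median of neutral control wells and 100% = median of positive control wells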
# Casp6 inh: caspase-6 (human) enzyme inhibition; P55212; purified caspase-6, Z-VEID-R110 cleavage fluorescence; inhibition, % at 12.5 µM; 350,000 compounds, 0.53% hits;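 active = mean inhibition across replicates at least about 35%, with every replicate also reaching that limit, limit read from the data; inconclusive = only one of the two criteria met; inactive = neither criterion met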;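 also: 0% = median of neutral control wells and 100% = no fluorescence left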
# Target sequence (P55212 24-179 limits assumed): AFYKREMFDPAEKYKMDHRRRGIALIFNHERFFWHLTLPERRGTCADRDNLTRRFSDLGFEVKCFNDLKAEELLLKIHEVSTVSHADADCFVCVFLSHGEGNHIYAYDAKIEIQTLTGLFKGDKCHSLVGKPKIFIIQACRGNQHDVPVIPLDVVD
# Target sequence (P55212 194-293 limits assumed): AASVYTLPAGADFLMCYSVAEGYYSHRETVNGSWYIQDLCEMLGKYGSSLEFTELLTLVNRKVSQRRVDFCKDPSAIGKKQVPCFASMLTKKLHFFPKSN
# CaV13 FRET inh: Primary screen for inhibitors of IQ motif and Ca2+-dependent inactivation inhibitor domain binding in CACNA1D, Förster resonance energy transfer in living cells, …. HEK cells, CFP/YFP FRET ICDI-IQ, plate reader, 10 min; percent FRET-ratio fall versus neutral wells. inhibition, % at 12.3 µM. AID 743397. 340,000 compounds, 0.098% hits;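 active = mean replicate inhibition of at least 30% and at least 1% of replicates passing that level; inconclusive = only one of the two criteria is met; inactive = neither criterion is met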;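 also: 0% = median of the neutral control wells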
# Xi reactivation: activators of X-chromosome reactivation in mouse fibroblasts; AID 743238; activation, % at 7.58 µM; XiGFP mouse fibroblasts, % GFP-positive cells imaging, 3 d; cells co-treated with 5-aza-dC sensitizer; scaled so ellipticine positive control = 100%; 360,000 compounds, 0.055% hits;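 active = mean normalized replicate activation at least 10% and every replicate at or above 10%; inconclusive = only one of the two criteria met; inactive = mean below 10% and not all replicates reach 10%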;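 also: 0% = median of on-plate neutral control wells and 100% = ellipticine 6 µM median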
#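 System: XiGFP fibroblasts, SV40-immortalized. Medium: DMEM plus 5-aza-dC sensitizer. Doses: single point. Timing: 3 d treatment, 15 min room-temperature fixation. Control set: ellipticine 6 µM.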
# An asterisk follows results filed as active; ? = inconclusive; · = no result shown. An excerpt weighted towards active compounds, which were near 2% of everything screened.
SMILES,FN deposit inh,DENV2 CPE rescue,Casp6 inh,CaV13 FRET inh,Xi reactivation
CCC(=O)N1CC2(C1)[C@H](c1ccccc1)[C@@H](CO)N2CC1CCOCC1,-11,17,1,·,0
N#Cc1c(-c2ccccc2)nc(-c2ccccc2)[nH]c1=O,2,·,·,-5,·
Cc1cc2c(=O)n(C)c(SCC(=O)Nc3ccc(F)cc3)nc2s1,·,37*,4,-7,-1
Cc1cc(C)nc(NC(=O)c2ccc([N+](=O)[O-])o2)n1,3,93*,20,-5,0
O=C(O)c1cccc(-n2cccc2/C=C2/NC(=O)N(Cc3ccccc3F)C2=O)c1,-3,·,76*,-5,0
CN(C1=C(NC(=O)c2ccccc2)C(=O)c2ccccc2C1=O)C1CCS(=O)(=O)C1 (stereo not drawn),-8,14,78*,-17,0
Cc1ccc2oc3c(c(=O)c2c1)C(c1cccc(Cl)c1)N(CCCN1CCOCC1)C3=O (stereo not drawn),-5,55*,4,-5,0
N=C1/C(=C/c2ccc(Br)o2)C(=O)N=C2SC(CC(=O)N3CCCC3)=NN12,7,-2,0,-6,0
COc1ccccc1C(=O)Nc1ccc2c(c1)C(=O)N(C)C[C@H](OC)[C@H](C)CN(C)[C@@H](C)CO2,4,-8,2,·,0
O=C(c1ccc(F)cc1)N1CC(=O)N2[C@H](CO)[C@@H](c3ccc(C#CC4CCCC4)cc3)[C@@H]2C1,-5,?,-1,·,1
COc1ccc(CNC(=O)C[C@@H]2C=C[C@@H](NC(=O)c3ccc4c(c3)OCO4)[C@H](CO)O2)cc1,-16,44*,1,·,0
Cc1cc(N2CCCCC2)nc2ccccc12,-4,-6,-2,-1,0
COc1ccc(CN(C)C[C@@H]2OCCCC[C@@H](C)Oc3ccc(NC(=O)CCC(F)(F)F)cc3C(=O)N([C@H](C)CO)C[C@H]2C)cc1,·,30*,-2,·,0
CC(C)(C)c1ccc(C(=O)Nc2ccc3c(c2)C(=O)NC3=O)cc1,6,58*,-4,-7,0
CCNc1nc(NCC)n2c(SCC(=O)Nc3ccc(F)cc3)nnc2n1,-2,4,26,-3,0
C[C@H](CO)N1C[C@H](C)[C@@H](CN(C)C(=O)Nc2ccc3c(c2)OCO3)Oc2ccc(NS(=O)(=O)c3cccs3)cc2C1=O,-1,14,3,·,-1
C[C@@H]1CN([C@@H](C)CO)C(=O)c2cc(NS(C)(=O)=O)ccc2O[C@H]1CN(C)Cc1ccc(Cl)c(Cl)c1,·,-11,0,·,0
CC(C)Cn1c(N)c(C(=O)COC(=O)c2cc(-c3ccccc3)nc3ccccc23)c(=O)n(C)c1=O,0,30*,3,-4,-1
COc1cccc(S(=O)(=O)N(C)C[C@H]2Oc3ncc(C#CCN(C)C)cc3C(=O)N([C@H](C)CO)C[C@H]2C)c1,·,6,-13,·,-1
COc1ccc2c3c([nH]c2c1)[C@@H](CO)N(Cc1ccccn1)CC31CN(C(C)=O)C1,·,·,·,·,0
N#C[C@@H]1[C@@H](c2ccccc2C2=CCCCC2)[C@H](CO)N1S(=O)(=O)c1ccccc1,-11,9,-2,·,0
COc1ccc2c3c([nH]c2c1)[C@H](CO)N(C(=O)Nc1ccc(F)cc1)CC31CCN(S(=O)(=O)c2cccc(F)c2)CC1,·,-2,3,·,0
COc1ccc(S(=O)(=O)N(C)C[C@@H]2OCCCC[C@@H](C)Oc3ccc(NC(=O)NC(C)C)cc3C(=O)N([C@H](C)CO)C[C@H]2C)cc1,·,-3,0,·,-1
CCC[N+](CC#Cc1ccccc1)(CCC)CC(=O)c1ccc(Cl)cc1,9,46*,-1,-5,0
C[C@@H]1CN([C@H](C)CO)C(=O)c2cc(NC(=O)c3ccccc3)ccc2O[C@@H](C)CCCCO[C@H]1CN(C)C(=O)CCC(F)(F)F,2,17,4,·,0
COCC(=O)N(C)C[C@H]1Oc2cc(C#CC3CCCC3)ccc2S(=O)(=O)N([C@@H](C)CO)C[C@@H]1C,·,·,·,·,-1
